# In the library only some 1.9% were active in any assay of this set; here they are far more common.
# APJ ag – APJ receptor agonism | activation, % at 20 µM | AID 2520 | 330,000 tested, 0.11% active | CHO-K1 APJ PathHunter beta-arrestin, luminescence; 0% DMSO wells, 100% apelin | P35414;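 active = activation more than six SD over the plate average, tested at 20 µM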;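 note: 0% = DMSO alone and 100% = apelin-13 at 10 nM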
# Target sequence (P35414 whole entry, looked up): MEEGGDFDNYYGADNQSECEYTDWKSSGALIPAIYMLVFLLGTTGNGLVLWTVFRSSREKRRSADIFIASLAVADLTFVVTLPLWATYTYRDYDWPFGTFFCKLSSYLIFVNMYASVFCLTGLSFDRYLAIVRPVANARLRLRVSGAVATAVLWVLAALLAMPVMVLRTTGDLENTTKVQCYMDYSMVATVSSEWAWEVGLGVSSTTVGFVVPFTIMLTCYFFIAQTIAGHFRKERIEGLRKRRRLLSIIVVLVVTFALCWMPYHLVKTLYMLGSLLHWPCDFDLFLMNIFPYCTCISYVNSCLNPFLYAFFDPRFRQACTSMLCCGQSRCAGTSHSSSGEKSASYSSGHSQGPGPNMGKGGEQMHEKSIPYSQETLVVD
#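 Assay system: CHO-K1 APJ beta-arrestin complementation cell line / Compound: single test compound dose, 20 µM final, 1% DMSO / Times: overnight seeding, 90 min compound at 25 °C, 1 h detection / Technique: beta-gal luminescence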
# CXCR6 block – blocks human CXCR6 beta-arrestin recruitment; O00574; 360,000 tested, 0.36% active; inhibition, % at 20 µM; CHO-K1 PathHunter CXCR6 beta-arrestin, luminescence; in the data active = inhibition above about 34%, passing the limit was not always enough;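 note: antagonist mode with CXCL16 agonist at 10 nM final; 0% = 10 nM CXCL16 with DMSO and 100% = unstimulated wells without agonist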
# TAG inh – inhibitors of triacylglycerol accumulation. H9c2 cells, Nile Red lipid (TAG) fluorescence; cells loaded with 200 µM oleic acid. inhibition, % at 12.5 µM. 230,000 tested, 0.66% active. AID 651582;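 active = pattern-corrected inhibition of lipid staining of at least 50% with the nuclear-stain viability signal not falling by more than 50%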;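 note: 0% = DMSO wells and 100% = triacsin C control wells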
# EBI2 block – antagonists of human EBI2 receptor | P32249 | EBI2 beta-arrestin recruitment, luminescence, 7a,25-OHC stimulated | inhibition, % at 5 µM | 360,000 tested, 0.81% active; in the data active = inhibition above about 38%;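 note: enzyme fragment complementation signal reports receptor beta-arrestin coupling in cells; 0% = agonist plus DMSO wells and 100% = wells without agonist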
# APJ antag – antagonists of human APJ apelin receptor. P35414. CHO-K1 APJ beta-arrestin complementation, luminescence. inhibition, % at 20 µM. 330,000 tested, 0.32% active. AID 2521;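 active = inhibition above about 40% at 20 µM, limit read from the data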;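 note: cells challenged with 10 nM apelin-13 agonist together with compound; plate controls were apelin-13 plus DMSO wells for no effect and DMSO wells lacking apelin-13 for full effect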
# CCR6 antag – blocks CCL20-driven beta-arrestin recruitment at human CCR6; inhibition, % at 20 µM; AID 493098; 340,000 tested, 0.49% active; CHO-K1 CCR6 PathHunter beta-arrestin, luminescence, CCL20-stimulated; P51684;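 active = compounds whose inhibition of the agonist-driven luminescence signal at 20 µM reaches about 50%, limit read from the data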;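 note: cells stimulated with CCL20 at 14 nM final; plate controls were DMSO with CCL20 for no effect and DMSO without agonist for full effect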
# APJ ag confirm – confirmation of human APJ apelin receptor agonists; shares compounds with APJ ag; CHO-K1 APJ PathHunter beta-arrestin, luminescence; activation, % at 20 µM; 310 tested, 10% active;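 active = activation above 40%, taking the highest of four retests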;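 note: plate controls were DMSO wells for no effect and apelin-13 at 10 nM for full effect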
# APJ antag confirm – confirmation of human APJ apelin receptor antagonists. shares compounds with APJ antag. APJ beta-arrestin recruitment, luminescence, antagonist mode. 950 tested, 66% active. inhibition, % at 20 µM; in the data active = inhibition above about 50%
# CXCR6 antag conf – CXCR6 antagonism confirmation, single concentration | shares compounds with CXCR6 block | CHO-K1 CXCR6 PathHunter beta-arrestin, luminescence | inhibition, % at 20 µM | 700 tested, 65% active;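 active = mean inhibition over four retests above 40%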;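 note: receptor stimulated with 10 nM CXCL16 agonist; beta-galactosidase fragment complementation upon beta-arrestin recruitment to receptor; plate controls were CXCL16 plus DMSO for no effect and DMSO without CXCL16 for full effect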
# The depositor's hits bear a star; . = no result given.
SMILES,APJ ag,CXCR6 block,TAG inh,EBI2 block,APJ antag,CCR6 antag,APJ ag confirm,others
CCC(CC)C(=O)N(C)c1c(C)nc2c(OCc3ccccc3C)cccn12,.,1,11,-1,.,.,.,
Cc1ccc2c(c1Br)/C(=N/N1C(=O)c3ccccc3C1=O)C(=O)N2,-10,9,-3,5,38,21,.,
Cn1c(=O)n(C)c2cc(N3CCOCC3)c(NC(=O)c3cccc(Cl)c3)cc21,-5,-4,.,-10,21,7,.,
CCOc1ccc(/C=C/[N+](=O)[O-])c2ccccc12,16*,60*,-7,10,-24,.,-3,CXCR6 antag conf=52*
CCOc1ccccc1NC(=O)NCCCCc1ccccc1,2,-2,.,-4,13,7,.,
COC/C=C/C1=CC2=CC(=O)C(C)(OC(=O)c3cnc4ccccc4n3)C(=O)C2=CN1C1CCCC1 (centres undefined),122*,.,.,.,-55,.,21,
COc1ccc(CC2(CO)COc3ccccc3C2=O)cc1 (centres undefined),-1,7,-2,0,-25,11,.,
C=C1C(=O)C23CCC4C(C)(C(=O)OC)CCCC4(C)C2CCC1(O)C3 (centres undefined),.,79*,117,78*,.,86*,.,CXCR6 antag conf=89*
COc1ccc(NC(=O)CS(=O)(=O)c2ccc(C)cc2)c(OC)c1,-3,7,.,-12,110*,2,.,APJ antag confirm=17
COc1ccc2nc(Cl)cc(Cl)c2c1,-4,9,9,2,4,-5,.,
Cc1ccccc1CNC(=O)C(C)Sc1ccccc1 (centres undefined),.,2,-46,5,.,.,.,
Cc1ccn(CCC(=O)Nc2ccc3c(c2)OCO3)n1,4,-7,.,-4,8,-16,.,
Cn1c(NC(=S)Nc2ccccc2)nc2ccccc21,-4,-10,.,7,41*,-19,.,APJ antag confirm=14
O=C(COc1ccc(/C=N/NC(=O)c2ccccc2)cc1)Nc1ccc([N+](=O)[O-])cc1,-1,-2,7,4,2,4,.,
O=C(Cn1cccc1C(=O)c1ccccc1)NCCc1ccccc1,-4,1,.,7,14,12,.,
Cc1cc(C)nc(SC2=CS(=O)(=O)c3ccccc32)n1,-4,9,-15,-54,-11,13,.,
N#Cc1nc(-c2ccc(OCc3ccc(Cl)cc3)cc2)oc1N1CCOCC1,25*,3,.,-16,1,7,4,
O=C(O)C1CCc2sc3[nH]c(=S)n(-c4ccccc4)c(=O)c3c21 (centres undefined),-6,44*,4,7,-4,11,.,CXCR6 antag conf=20
Cn1cccc1Cc1nnc(SCC(=O)NCc2ccc(F)cc2)n1-c1ccc(F)cc1,-1,-1,-11,19,58*,-2,.,APJ antag confirm=14
CCN(CC(=O)N1CCCC1)S(=O)(=O)c1cc(C)ccc1OC,30*,4,.,6,9,16,7,
O=C(NC(=S)Nc1ccccc1O)c1cncc(Br)c1,-6,47*,-1,5,28,66*,.,CXCR6 antag conf=48*
Cc1ccc(C)c(-c2cc(C(=O)NNC(=S)NCC(C)C)c3ccccc3n2)c1,-7,3,.,4,45*,35,.,APJ antag confirm=28
O=C(OCC(=O)c1ccc(Cl)cc1Cl)c1ccccn1,-10,26,-5,10,62*,48,.,APJ antag confirm=89*
CC[n+]1c(/C=C/N(C)c2ccccc2)n(-c2ccccc2)c2ccc(-c3nc4ccccc4s3)cc21,26*,14,.,21,9,22,-2,
Cc1cc(C)c2sc(N(CCCN(C)C)C(=O)c3ccc(S(=O)(=O)N4CCCc5ccccc54)cc3)nc2c1,-3,19,56*,0,47*,14,.,APJ antag confirm=57*

# Screening data as filed in PubChem BioAssay.
